{"data": "Experimental data collected from several papers", "species": "human", "sample": "plasma", "note": "Compare with care: the assays were run in different laboratories."}
{"Structure (SMILES)": "Cc1ncc2n1-c1ccc(Cl)cc1C(c1ccccc1F)=NC2", "conditions": "oral, 2 mg", "Cmax": "10.3 ng/mL"}
{"Structure (SMILES)": "C=CCNc1c(O)cc2c(O)c1C[C@@H](C)C[C@H](OC)[C@H](O)[C@@H](C)/C=C(\\C)[C@H](OC(N)=O)[C@@H](OC)/C=C\\C=C(/C)C(=O)N2", "conditions": "intravenous, 400 mg/m², patients, infusion", "Cmax": "7800 ng/mL"}
{"Structure (SMILES)": "c1cc([C@H]2CC[C@]3(CC2)OO[C@]2(O3)C3CC4CC(C3)CC2C4)ccc1OCCN1CCOCC1", "conditions": "oral, 800 mg, patients", "Cmax": "1710 ng/mL"}
{"Structure (SMILES)": "CN(C)CCc1c[nH]c2ccccc12", "conditions": "intravenous, 9 mg, healthy volunteers, infusion", "Cmax": "20.8 ng/mL"}
{"Structure (SMILES)": "CC(=C/C=C/C(C)=C/C(=O)O)/C=C1\\CCCc2ccccc21", "conditions": "oral, 20 mg, single dose, fasted, healthy volunteers", "Cmax": "~70 ng/mL"}
{"Structure (SMILES)": "C=C(C)[C@@H]1CC[C@]2(NCCN3CCS(=O)(=O)CC3)CC[C@]3(C)[C@H](CC[C@@H]4[C@@]5(C)CC=C(C6=CC[C@@](COc7ncccc7C#N)(C(=O)O)CC6)C(C)(C)[C@@H]5CC[C@]43C)[C@@H]12", "conditions": "oral, 100 mg, fed", "Cmax": "390 ng/mL"}
{"Structure (SMILES)": "COc1ccc(C[C@@H]2NC(=O)[C@H]([C@@H](C)O)NC(=O)[C@@H]3[C@@H]4CCN3C(=O)[C@@H]3Cc5cn(c6ccc(F)cc56)CCCCCCN(Cc5ccc(cc5)CCNC(=O)[C@]5(C)CCCN5C2=O)C(=O)CCC(=O)N[C@@H](C)C(=O)N[C@H](CNC(=O)CCCCC[N+](C)(C)C)C(=O)N[C@@H](Cc2cccc(c2)CNC(=O)CO4)C(=O)N3)cc1", "conditions": "oral, 200 mg, single dose", "Cmax": "7.84 nM"}
{"Structure (SMILES)": "CC[C@H](C)[C@H](NC(=O)[C@H](CC(C)C)NC(=O)[C@H](Cc1c[nH]c2ccccc12)NC(=O)[C@H](CCC(N)=O)NC(=O)[C@@H](NC(=O)[C@H](Cc1ccccc1)NC(=O)[C@H](C)NC(=O)[C@H](CCCCNC(=O)COCCOCCNC(=O)COCCOCCNC(=O)CC[C@H](NC(=O)CCCCCCCCCCCCCCCCCCC(=O)O)C(=O)O)NC(=O)[C@H](CCC(N)=O)NC(=O)[C@H](C)NC(=O)[C@@H](NC(=O)[C@H](CCCCN)NC(=O)[C@H](CC(=O)O)NC(=O)[C@H](CC(C)C)NC(=O)C(C)(C)NC(=O)[C@@H](NC(=O)[C@H](CO)NC(=O)[C@H](Cc1ccc(O)cc1)NC(=O)[C@H](CC(=O)O)NC(=O)[C@H](CO)NC(=O)[C@@H](NC(=O)[C@H](Cc1ccccc1)NC(=O)[C@@H](NC(=O)CNC(=O)[C@H](CCC(=O)O)NC(=O)C(C)(C)NC(=O)[C@@H](N)Cc1ccc(O)cc1)[C@@H](C)O)[C@@H](C)O)[C@@H](C)CC)[C@@H](C)CC)C(C)C)C(=O)N[C@@H](C)C(=O)NCC(=O)NCC(=O)N1CCC[C@H]1C(=O)N[C@@H](CO)C(=O)N[C@@H](CO)C(=O)NCC(=O)N[C@@H](C)C(=O)N1CCC[C@H]1C(=O)N1CCC[C@H]1C(=O)N1CCC[C@H]1C(=O)N[C@@H](CO)C(N)=O", "conditions": "subcutaneous, 0.5 mg, multiple doses, healthy volunteers", "Cmax": "77.8 ng/mL"}
{"Structure (SMILES)": "N=C(N)NCCC[C@@H](NC(=O)[C@@H](N)Cc1ccccc1)C(=O)N[C@@H](Cc1ccccc1)C(=O)N[C@@H](CCCCN)C(N)=O", "conditions": "subcutaneous, 15 mg, multiple doses, once daily, patients", "Cmax": "726 ng/mL"}
